Data on one molecule can be found in ChEMBL document CHEMBL3232712, “Antineoplastic agents. 595. Structural modifications of betulin and the X-ray crystal structure of an unusual betulin amine dimer” (2014).

Molecules are shown by their SMILES. In brackets after ≈: the same amount, converted by molar mass. Some results are limits rather than exact numbers.

As usually defined, the GI50 is the concentration that inhibits growth by half. Read a low GI50 as more potent growth inhibition.

What all share (assay type): functional
Assay [1] is described as follows: Cytotoxicity against human KM20L2 cells after 48 hrs by SRB assay. The following applies: KM-20L2, 48 h. The method, boiled down: (§1)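 Human tumour lines in RPMI1640 with 5% fetal bovine serum, trypsinized and counted by hemacytometer, seeded in 96-well plates and allowed 24 h before serial compound dilutions were added. After 48 h exposure, cells were fixed with trichloroacetic acid and stained with sulforhodamine B, and optical density was read. GI50 was taken as the concentration halving net protein increase.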

The test system of assay [2] is SF-268. As to the kind of experiment: Cytotoxicity against human SF268 cells after 48 hrs by SRB assay. The following applies: SF-268, 48 h. The gist of the method: as §1
A general note: The SRB assay estimates cell density from bound dye.

Assay [3] concerns P388. As to the kind of experiment: Cytotoxicity against mouse P388 cells after 48 hrs. Conditions: P388, 48 h, read-out: ED50 (the source's name). The gist of the method:
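Murine P388 leukemia cells, counted by Coulter counter, were grown 24 h in Fisher medium with 10% horse serum, then exposed 48 h to serial compound dilutions. Cell numbers were determined with a Coulter particle counter, and ED50 was calculated for growth inhibition.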

A short description of assay [4]: Cytotoxicity against human BxPC3 cells after 48 hrs by SRB assay. Conditions: BXPC-3, 48 h. The gist of the method:
as §1

The subject of assay [5] is MCF7. Briefly: Cytotoxicity against human MCF7 cells after 48 hrs by SRB assay. Conditions: MCF7, 48 h. The method, boiled down:
as §1

Assay [6] relates to NCI-H460. As to the kind of experiment: Cytotoxicity against human NCI-H460 cells after 48 hrs by SRB assay. The following applies: NCI-H460, 48 h. The gist of the method: as §1
The subject of assay [7] is DU-145. Briefly: Cytotoxicity against human DU145 cells after 48 hrs by SRB assay. The following applies: DU-145, 48 h. The method, boiled down: as §1

Turning to `C=C(C)[C@@H]1CC[C@]2(C(=O)OC)CC[C@]3(C)[C@H](CC[C@@H]4[C@@]5(C)CCC(=O)C(C)(C)[C@@H]5CC[C@]43C)[C@@H]12` [METHYL BETULONATE], the 50% growth inhibitory concentration (GI50) in assay [1] worked out at 2.2 mg/L (≈ 4.69 µM); in assay [2], 2.7 mg/L (≈ 5.76 µM); in assay [4], 2.4 mg/L (≈ 5.12 µM); in assay [5], 2.7 mg/L (≈ 5.76 µM); in assay [6] it was 2.3 mg/L (≈ 4.91 µM); in assay [7] it was 2.3 mg/L (≈ 4.91 µM). In assay [3], the EC50 is over 10 mg/L.
